The results in this text go back to ChEMBL document CHEMBL1141034, “Optimization of the in vitro and in vivo properties of a novel series of 2,4,5-trisubstituted imidazoles as potent cholecystokinin-2 (CCK2) antagonists” (J Med Chem, 2005).

Series [1] can be described thus: Lipophilicity was measured in octanol/buffer (pH 7.4). Format: physicochemical. A digest of the protocol: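 log D from partition between octanol and buffer at pH 7.4, given ± error.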
Series [2] addresses T1, Gastrin/cholecystokinin type B receptor (Canis lupus familiaris) (UniProt P30552).
T1 sequence (whole entry): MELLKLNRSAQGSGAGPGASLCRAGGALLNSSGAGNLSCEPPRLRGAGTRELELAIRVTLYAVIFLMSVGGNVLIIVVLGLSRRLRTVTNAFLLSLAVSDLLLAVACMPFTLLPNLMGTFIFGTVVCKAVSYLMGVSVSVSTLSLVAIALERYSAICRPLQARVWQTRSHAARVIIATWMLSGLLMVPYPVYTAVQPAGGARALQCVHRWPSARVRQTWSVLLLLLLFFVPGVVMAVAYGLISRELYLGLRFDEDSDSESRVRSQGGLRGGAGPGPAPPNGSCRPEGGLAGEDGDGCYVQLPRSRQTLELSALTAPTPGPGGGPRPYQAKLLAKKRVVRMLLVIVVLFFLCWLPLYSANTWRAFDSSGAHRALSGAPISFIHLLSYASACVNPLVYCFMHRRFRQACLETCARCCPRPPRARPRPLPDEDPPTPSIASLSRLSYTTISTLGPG
Nature of the series: Percent inhibition (i.d., 10.0 mg/Kg) against dog CCK2 receptor. A digest of the protocol: (§1)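 Conscious dogs given a bolus iv or intraduodenally during pentagastrin-stimulated acid secretion. Result is the peak percentage inhibition of acid output in the first four collection periods (1 h) after dosing, ± SEM, with the number of replicates stated.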

Series [3] has as its target T1, Gastrin/cholecystokinin type B receptor (Canis lupus familiaris). As to the kind of experiment: Percent inhibition (i.v., 1.0 mg/Kg) against dog CCK2 receptor. A digest of the protocol: as §1
Series [4] addresses T2, Cholecystokinin receptor type A (Cavia porcellus, UniProt Q63931).
T2 sequence (Q63931 whole entry): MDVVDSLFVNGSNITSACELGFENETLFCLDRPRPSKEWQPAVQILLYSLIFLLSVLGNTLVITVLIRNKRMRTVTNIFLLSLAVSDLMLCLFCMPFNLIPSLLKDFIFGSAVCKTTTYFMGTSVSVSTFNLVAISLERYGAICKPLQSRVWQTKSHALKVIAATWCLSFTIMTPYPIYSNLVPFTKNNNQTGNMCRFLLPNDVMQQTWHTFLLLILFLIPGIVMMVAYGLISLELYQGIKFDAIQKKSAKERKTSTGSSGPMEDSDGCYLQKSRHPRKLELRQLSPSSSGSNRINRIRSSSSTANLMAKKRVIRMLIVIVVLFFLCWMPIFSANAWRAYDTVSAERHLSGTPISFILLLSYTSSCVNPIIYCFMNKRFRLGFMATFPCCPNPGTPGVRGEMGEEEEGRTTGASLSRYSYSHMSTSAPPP
As to the kind of experiment: Concentration required to inhibit the binding of 20 pM [125I]BH-CCK-8S radioligand to guinea pig pancreas CCK1 receptor. The method in brief:
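CCK1 sites on guinea pig pancreatic cells. Competition with 20 pM [125I]BH-CCK-8S, reported as pKI. At least three separate experiments give ± SEM. Where only two experiments were run, no error is given (approximate SEM 0.1 log units).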

Series [5] deals with T3, Gastrin/cholecystokinin type B receptor (Canis lupus familiaris, UniProt P30552).
T3 sequence (P30552 whole entry): T1 sequence (whole entry)
As to the kind of experiment: Concentration required to inhibit the binding of [125I]-BH-CCK-8S radioligand to canine gastric mucosa CCK2 receptor. The method in brief: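 Canine gastric mucosa. Competition with [125I]BH-CCK-8S for CCK2 binding sites, reported as pIC50 ± SEM.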

For `O=C(O)c1cccc(NC(=O)c2[nH]c(C3CCCCC3)nc2CCC23CC4CC(CC(C4)C2)C3)c1`, the logD in series [1] worked out at 4.12. The inhibition in series [2] was determined as 46%; in series [3], 40%. Further, the affinity in series [4], expressed as Ki, was 575 nM. The molecule further gave an IC50 in series [5] of 29.5 nM.
